Laboratory results as given in ChEMBL document CHEMBL3217529, “Carbocyclic 5'-nor "reverse" fleximers. Design, synthesis, and preliminary biological activity” (Medchemcomm, 2011).

Columns and labels:
Human respirovirus 3 = experiment: Antiviral activity against Parainfluenza virus 3 infected in African green monkey Vero cells assessed as inhibition of virus-induced cytopathicity; assay type: functional, organism-based; conditions: Human respirovirus 3, Vero
Method in brief: (§1)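 Confluent cell monolayers in 96-well plates inoculated with 100 CCID50 of virus alongside 5-fold serial dilutions of compound. Cytopathicity scored once it was complete in untreated infected controls.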

Human betaherpesvirus 5 [1] = experiment: Antiviral activity against human cytomegalovirus Davis infected in human HEL cells assessed as inhibition of virus-induced cytopathicity after 7 days by Giemsa staining-based microscopic analysis; assay type: functional, organism-based; conditions: Human betaherpesvirus 5, Davis, 168 h
Method in brief: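 Confluent HEL fibroblasts were infected with 100 PFU per well. After 2 h, residual virus was removed and compound-containing medium was added, in duplicate. At 7 days at 37 °C, cells were ethanol-fixed and Giemsa-stained, and cytopathogenicity was assessed microscopically.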

Human alphaherpesvirus 1 [2] = experiment: Antiviral activity against thymidine kinase-deficient Herpes simplex virus type 1 infected in human HEL cells assessed as inhibition of virus-induced cytopathicity; assay type: functional, organism-based; conditions: Human alphaherpesvirus 1, HEL
Vaccinia virus = experiment: Antiviral activity against Vaccinia virus infected in human HEL cells assessed as inhibition of virus-induced cytopathicity; assay type: functional, organism-based; conditions: Orthopoxvirus vaccinia
Human betaherpesvirus 5 [3] = experiment: Antiviral activity against human cytomegalovirus AD169 infected in human HEL cells assessed as inhibition of virus-induced cytopathicity after 7 days by Giemsa staining-based microscopic analysis; assay type: functional, organism-based; conditions: Human betaherpesvirus 5, AD169, HEL, 168 h
Method in brief: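 Confluent HEL fibroblasts infected with HCMV AD-169 or Davis at 100 PFU/well for 2 h, then residual virus removed. Medium with graded compound concentrations added, in duplicate. After 7 days at 37 °C, cells ethanol-fixed and Giemsa-stained, and cytopathogenicity read microscopically. EC50 taken from plots of % cytopathogenicity versus concentration.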

Human alphaherpesvirus 3 [4] = experiment: Antiviral activity against thymidine kinase-deficient Varicella-zoster virus 07-1 infected in human HEL cells assessed as reduction of viral plaque formation after 5 days; assay type: functional, organism-based; conditions: Human alphaherpesvirus 3, 07-1, HEL, 120 h
Method in brief: (§2)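 Confluent HEL cells were inoculated with 20 PFU per well. After 2 h, residual virus was removed and compound dilutions were added, in duplicate.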

Human alphaherpesvirus 3 [5] = experiment: Antiviral activity against wild type Varicella-zoster virus Oka infected in human HEL cells assessed as reduction of viral plaque formation after 5 days; assay type: functional, organism-based; conditions: Human alphaherpesvirus 3, strain Oka vaccine, 120 h; method in brief: as §2
[6] = test system: Mammalian orthoreovirus 1; experiment: Antiviral activity against Reovirus 1 infected in African green monkey Vero cells assessed as inhibition of virus-induced cytopathicity; assay type: functional, cell-based; conditions: Mammalian orthoreovirus 1, Vero
[7] = test system: Vesicular stomatitis virus; experiment: Antiviral activity against Vesicular stomatitis virus infected in human HEL cells assessed as inhibition of virus-induced cytopathicity; assay type: functional, organism-based
Human alphaherpesvirus 1 [8] = experiment: Antiviral activity against Herpes simplex virus type 1 KOS infected in human HEL cells assessed as inhibition of virus-induced cytopathicity; assay type: functional, organism-based; conditions: Human alphaherpesvirus 1, KOS
[9] = test system: Human immunodeficiency virus 2; experiment: Antiviral activity against HIV-2 ROD infected in human CEM cells assessed as inhibition of virus-induced giant cell formation after 4 days by microscopic analysis; assay type: functional, organism-based; conditions: Human immunodeficiency virus 2, ISOLATE ROD, CCRF-CEM, 96 h
Method in brief: (§3)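 CEM cells (~3 × 10^5 cells per cm3) were infected with 100 CCID50 of virus per mL and seeded into wells containing compound dilutions. After 4 days at 37 °C, giant cell formation was examined microscopically.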

Human alphaherpesvirus 2 = experiment: Antiviral activity against Herpes simplex virus type 2 G infected in human HEL cells assessed as inhibition of virus-induced cytopathicity; assay type: functional, organism-based; conditions: Human alphaherpesvirus 2, strain G
Punta Toro virus = experiment: Antiviral activity against Punta Toro virus infected in African green monkey Vero cells assessed as inhibition of virus-induced cytopathicity; assay type: functional, organism-based
Influenza B virus = experiment: Antiviral activity against Influenza B virus infected in MDCK cells assessed as inhibition of virus-induced cytopathicity; assay type: functional, organism-based
[10] = Cytotoxicity against African green monkey Vero cells assessed as concentration required to cause microscopically visible alternation of cell morphology; assay type: cell-based; conditions: chlorocebus sabaeus
Method in brief: (§4)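 Confluent cultures (MDCK nearly confluent) exposed to 5-fold serial compound dilutions alongside the antiviral assays. MCC is the lowest concentration producing a microscopically visible change in cell morphology.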

Sindbis virus = experiment: Antiviral activity against Sindbis virus infected in African green monkey Vero cells assessed as inhibition of virus-induced cytopathicity; assay type: functional, organism-based
[11] = Cytotoxicity against human HEL cells assessed as concentration required to cause microscopically visible alternation of cell morphology; assay type: cell-based; method in brief: as §4
[12] = Cytotoxicity against MDCK cells assessed as concentration required to cause microscopically visible alternation of cell morphology; assay type: cell-based, Canis lupus familiaris; conditions: dog; method in brief: as §4
Influenza A virus H3N2 = experiment: Antiviral activity against Influenza A virus H3N2 infected in MDCK cells assessed as inhibition of virus-induced cytopathicity; assay type: functional, organism-based
Coxsackievirus B4 [13] = experiment: Antiviral activity against Coxsackievirus B4 infected in human HeLa cells assessed as inhibition of virus-induced cytopathicity; assay type: functional, organism-based; conditions: Enterovirus B; method in brief: as §1
Influenza A virus = experiment: Antiviral activity against Influenza A virus H1N1 infected in MDCK cells assessed as inhibition of virus-induced cytopathicity; assay type: functional, organism-based
[14] = test system: Human immunodeficiency virus 1; experiment: Antiviral activity against HIV-1 3B infected in human CEM cells assessed as inhibition of virus-induced giant cell formation after 4 days by microscopic analysis; assay type: functional, organism-based; conditions: Human immunodeficiency virus 1, 3B, CCRF-CEM, 96 h; method in brief: as §3
[15] = test system: Vesicular stomatitis virus; experiment: Antiviral activity against Vesicular stomatitis virus infected in human HeLa cells assessed as inhibition of virus-induced cytopathicity; assay type: functional, organism-based
[16] = Cytotoxicity against human HeLa cells assessed as concentration required to cause microscopically visible alternation of cell morphology; assay type: cell-based; method in brief: as §4
[17] = test system: Respiratory syncytial virus; experiment: Antiviral activity against Respiratory syncytial virus infected in human HeLa cells assessed as inhibition of virus-induced cytopathicity; assay type: functional, organism-based
Coxsackievirus B4 [18] = experiment: Antiviral activity against Coxsackievirus B4 infected in African green monkey Vero cells assessed as inhibition of virus-induced cytopathicity; assay type: functional, organism-based; conditions: Enterovirus B

| SMILES | EC50 (Human respirovirus 3) [µM] | EC50 (Human betaherpesvirus 5 [1]) [µM] | EC50 (Human alphaherpesvirus 1 [2]) [µM] | EC50 (Vaccinia virus) [µM] | EC50 [6] [µM] | EC50 [7] [µM] | EC50 (Human alphaherpesvirus 1 [8]) [µM] | EC50 [9] [µM] | EC50 (Human alphaherpesvirus 2) [µM] | EC50 (Punta Toro virus) [µM] | MCC [10] [µM] | EC50 (Sindbis virus) [µM] | MCC [11] [µM] | MCC [12] [µM] | EC50 (Coxsackievirus B4 [13]) [µM] | EC50 [14] [µM] | EC50 [15] [µM] | MCC [16] [µM] | EC50 [17] [µM] | EC50 (Coxsackievirus B4 [18]) [µM] | also measured |
| --- | --- | --- | --- | --- | --- | --- | --- | --- | --- | --- | --- | --- | --- | --- | --- | --- | --- | --- | --- | --- | --- |
| O=c1[nH]c(=O)n(C2C=CC(O)C2)cc1-c1cccs1 (stereo unspecified) | > 4 | 1.8 | > 4 | > 4 | > 4 | > 4 | > 4 | > 2 | > 4 | > 4 | 20 | > 4 | ≥ 4 | 4 | > 4 | > 2 | 4 | 20 | > 4 | > 4 | EC50 (Human betaherpesvirus 5 [3]): 1.8 µM; EC50 (Human alphaherpesvirus 3 [4]): 1.6 µM; EC50 (Human alphaherpesvirus 3 [5]): 1.6 µM; EC50 (Influenza B virus): > 0.8 µM; EC50 (Influenza A virus H3N2): > 0.8 µM; EC50 (Influenza A virus): > 0.8 µM |
| O=c1[nH]c(=O)n(C2C=CC(O)C2)cc1-c1ccco1 (stereo unspecified) | > 100 | – | > 100 | > 100 | 100 | > 100 | > 100 | > 100 | > 100 | 20 | > 100 | – | > 100 | – | > 100 | > 100 | > 100 | > 100 | > 100 | > 100 | – |
| O=c1[nH]c(=O)n(C2C=CC(O)C2)cc1-c1cncs1 (stereo unspecified) | > 100 | > 20 | > 100 | > 100 | > 100 | > 100 | > 100 | > 50 | > 100 | > 100 | > 100 | > 100 | ≥ 100 | 100 | > 100 | > 50 | > 100 | > 100 | > 100 | > 100 | EC50 (Human betaherpesvirus 5 [3]): > 20 µM; EC50 (Human alphaherpesvirus 3 [4]): 47 µM; EC50 (Human alphaherpesvirus 3 [5]): 47 µM; EC50 (Influenza B virus): > 20 µM; EC50 (Influenza A virus H3N2): > 20 µM; EC50 (Influenza A virus): > 20 µM |
| NC(=O)c1ncn([C@@H]2O[C@H](CO)[C@@H](O)[C@H]2O)n1 [RIBAVIRIN] | – | – | – | > 250 | > 250 | – | > 250 | > 50 | > 250 | – | > 250 | > 250 | > 250 | > 100 | – | > 50 | – | > 250 | – | > 250 | – |
